The text below walks through data of ChEMBL document CHEMBL1148324 (J Med Chem, 2004).

The EC50 is the concentration needed to bring the measured effect to its halfway point.

In assay [1] the target is T1, Sulfonylurea receptors; K-ATP channels (Homo sapiens, UniProt O60706+Q09428+Q14654+Q15842). Description: Evaluated for K-ATP activity as stable twitch response through field-stimulated landrace pig detrusor assay (FSLPD). The assay is classed as functional, Sus scrofa. To be noted: target entry is the homologue from another species.
The nature of assay [2]: Selectivity expressed as the ratio of pEC50 (SLPD) and pEC50 (FSLPD). The assay is classed as functional.
Assay [3] concerns the target T1, Sulfonylurea receptors; K-ATP channels. Description: (§1) Evaluated for K-ATP activity in terms of change in membrane potential through guinea pig bladder assay. It counts as functional, Cavia porcellus. The settings on record: target entry is the homologue from another species.
Assay [4] has the same target. Description: Evaluated for K-ATP activity as in vitro bladder relaxation in spontaneous Landrace pig detrusor strips (SLPD). It counts as functional, Sus scrofa. The settings on record: target entry is the homologue from another species. Summed up: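 Bladder strips taken near the trigonal region of Landrace pig bladder, contracting spontaneously (myogenic, no cholinergic component). Test agents added at increasing concentrations; the read-out is the reduction in area under the contraction curve.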

Assay [5] shares this target. The assay can be described thus: Evaluated for K-ATP activity in terms of stable twitch response through field-stimulated landrace pig detrusor assay. The assay is classed as functional, Sus scrofa. To be noted: target entry is the homologue from another species.
The target in assay [6] is Sulfonylurea receptors; K-ATP channels (UniProt Q14654+O60706+Q09428+Q15842). The assay is described as §1. The assay is classed as functional, Cavia porcellus. The settings on record: target entry is the homologue from another species.
The species named for assay [7] is Sus scrofa. Description: Evaluated for change in heart rate from baseline at a plasma concentration of 1.9 nM in pigs. It counts as functional. The method in brief: (§2)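 Conscious female Landrace/Yorkshire swine (~12 weeks, 14–20 kg), urethra obstructed with a 7.5 mm silver omega ring, telemeterized, held in a restraint cage with ear venous catheters. After a 30 min baseline, increasing doses are given i.v. (3 min infusion) at 30 min intervals. Plasma is sampled 15 min after each dose for LC/MS. MAP and HR are averaged in 5 min bins over each 30 min period, expressed as % change from baseline; n = 2–4.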

Assay [8] is filed under the species Sus scrofa. Description: Evaluated for change in mean arterial pressure from baseline at a plasma concentration of 24 nM in pigs. The assay is classed as functional. The method in brief: as §2
The species named for assay [9] is Sus scrofa. Description: Evaluated for change in mean arterial pressure from baseline at a plasma concentration of 1.9 nM in pigs. It counts as functional. The method in brief:
as §2

The species entered for assay [10] is Sus scrofa. The assay can be described thus: Evaluated for change in heart rate from baseline at a plasma concentration of 24 nM in pigs. The assay is classed as functional. The method in brief:
as §2

Assay [11] is filed under the species Sus scrofa. Description: Evaluated for change in heart rate from baseline at a plasma concentration of 95 nM in pigs. The assay is classed as functional. The method in brief:
as §2

The species named for assay [12] is Sus scrofa. The assay can be described thus: Evaluated for change in mean arterial pressure from baseline at a plasma concentration of 95 nM in pigs. The assay is classed as functional. The method in brief:
as §2

For assay [13], the species on record is Sus scrofa. The assay can be described thus: Evaluated for change in mean arterial pressure from baseline at a plasma concentration of 44 nM in pigs. It counts as functional. The method in brief: as §2
The species named for assay [14] is Sus scrofa. Description: Evaluated for change in heart rate from baseline at a plasma concentration of 12 nM in pigs. The assay is classed as functional. Summed up: as §2
The species named for assay [15] is Sus scrofa. The assay can be described thus: Evaluated for change in mean arterial pressure from baseline at a plasma concentration of 167 nM in pigs. The assay is classed as functional. Summed up:
as §2

Assay [16] is filed under the species Sus scrofa. The assay can be described thus: Evaluated for change in heart rate from baseline at a plasma concentration of 167 nM in pigs. The assay is classed as functional. Summed up: as §2
Assay [17] is filed under the species Sus scrofa. The assay can be described thus: Evaluated for change in heart rate from baseline at a plasma concentration of 44 nM in pigs. It counts as functional. Summed up:
as §2

Assay [18] is filed under the species Sus scrofa. The assay can be described thus: Evaluated for change in mean arterial pressure from baseline at a plasma concentration of 12 nM in pigs. It counts as functional. Summed up: as §2

Chain of Sulfonylurea receptors; K-ATP channels (UniProt Q14654+O60706+Q09428+Q15842) (Q14654 whole entry, the tested form may be a part): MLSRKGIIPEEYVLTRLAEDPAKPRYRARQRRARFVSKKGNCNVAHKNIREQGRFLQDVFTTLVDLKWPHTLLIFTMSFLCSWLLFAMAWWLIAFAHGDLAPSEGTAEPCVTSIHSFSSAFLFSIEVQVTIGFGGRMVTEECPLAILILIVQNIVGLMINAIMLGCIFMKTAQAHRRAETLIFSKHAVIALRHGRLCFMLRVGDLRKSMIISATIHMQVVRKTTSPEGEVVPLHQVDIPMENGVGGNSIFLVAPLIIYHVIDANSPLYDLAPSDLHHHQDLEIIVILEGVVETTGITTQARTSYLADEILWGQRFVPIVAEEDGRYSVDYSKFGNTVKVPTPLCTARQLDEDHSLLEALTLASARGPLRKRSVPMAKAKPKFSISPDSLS
Chain of Sulfonylurea receptors; K-ATP channels (UniProt Q14654+O60706+Q09428+Q15842) (O60706 whole entry, the tested form may be a part): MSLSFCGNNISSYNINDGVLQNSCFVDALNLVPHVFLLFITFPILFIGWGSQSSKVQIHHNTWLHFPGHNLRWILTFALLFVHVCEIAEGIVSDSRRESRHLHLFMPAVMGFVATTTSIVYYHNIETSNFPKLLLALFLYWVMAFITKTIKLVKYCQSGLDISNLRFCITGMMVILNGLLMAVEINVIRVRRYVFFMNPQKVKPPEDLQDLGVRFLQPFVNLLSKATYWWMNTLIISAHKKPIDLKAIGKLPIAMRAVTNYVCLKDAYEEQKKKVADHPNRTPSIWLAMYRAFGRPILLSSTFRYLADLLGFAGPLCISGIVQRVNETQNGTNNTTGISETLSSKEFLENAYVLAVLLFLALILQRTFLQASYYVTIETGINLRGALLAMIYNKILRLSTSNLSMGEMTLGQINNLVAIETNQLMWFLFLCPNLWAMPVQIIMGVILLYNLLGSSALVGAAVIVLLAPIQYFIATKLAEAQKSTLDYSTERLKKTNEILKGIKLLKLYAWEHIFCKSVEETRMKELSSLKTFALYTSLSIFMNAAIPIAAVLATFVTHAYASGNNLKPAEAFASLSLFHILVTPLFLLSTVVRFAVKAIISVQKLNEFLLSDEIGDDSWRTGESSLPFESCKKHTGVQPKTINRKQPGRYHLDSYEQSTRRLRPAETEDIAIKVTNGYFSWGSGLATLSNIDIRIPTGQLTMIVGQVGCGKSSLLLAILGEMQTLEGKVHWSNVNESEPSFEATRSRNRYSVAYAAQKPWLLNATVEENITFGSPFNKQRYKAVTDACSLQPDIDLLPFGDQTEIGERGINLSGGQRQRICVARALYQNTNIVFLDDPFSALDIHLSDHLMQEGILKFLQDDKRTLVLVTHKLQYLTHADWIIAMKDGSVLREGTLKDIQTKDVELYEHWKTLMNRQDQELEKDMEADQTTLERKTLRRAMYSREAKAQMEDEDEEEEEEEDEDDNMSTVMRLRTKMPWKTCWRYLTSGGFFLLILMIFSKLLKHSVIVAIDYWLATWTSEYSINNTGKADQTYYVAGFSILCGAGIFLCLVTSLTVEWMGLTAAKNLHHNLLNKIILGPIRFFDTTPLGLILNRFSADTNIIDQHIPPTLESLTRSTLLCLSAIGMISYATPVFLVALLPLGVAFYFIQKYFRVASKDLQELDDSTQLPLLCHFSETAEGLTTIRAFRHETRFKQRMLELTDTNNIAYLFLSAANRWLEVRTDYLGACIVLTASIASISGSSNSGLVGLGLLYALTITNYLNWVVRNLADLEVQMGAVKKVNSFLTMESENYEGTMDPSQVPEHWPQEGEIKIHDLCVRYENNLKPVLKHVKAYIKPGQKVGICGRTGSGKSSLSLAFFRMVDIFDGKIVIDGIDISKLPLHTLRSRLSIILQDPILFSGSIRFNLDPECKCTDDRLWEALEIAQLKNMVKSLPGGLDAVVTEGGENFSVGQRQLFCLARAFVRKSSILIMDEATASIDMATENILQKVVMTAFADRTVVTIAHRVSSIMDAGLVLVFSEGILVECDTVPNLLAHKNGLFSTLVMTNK
Chain of Sulfonylurea receptors; K-ATP channels (UniProt Q14654+O60706+Q09428+Q15842) (Q09428 whole entry, the tested form may be a part): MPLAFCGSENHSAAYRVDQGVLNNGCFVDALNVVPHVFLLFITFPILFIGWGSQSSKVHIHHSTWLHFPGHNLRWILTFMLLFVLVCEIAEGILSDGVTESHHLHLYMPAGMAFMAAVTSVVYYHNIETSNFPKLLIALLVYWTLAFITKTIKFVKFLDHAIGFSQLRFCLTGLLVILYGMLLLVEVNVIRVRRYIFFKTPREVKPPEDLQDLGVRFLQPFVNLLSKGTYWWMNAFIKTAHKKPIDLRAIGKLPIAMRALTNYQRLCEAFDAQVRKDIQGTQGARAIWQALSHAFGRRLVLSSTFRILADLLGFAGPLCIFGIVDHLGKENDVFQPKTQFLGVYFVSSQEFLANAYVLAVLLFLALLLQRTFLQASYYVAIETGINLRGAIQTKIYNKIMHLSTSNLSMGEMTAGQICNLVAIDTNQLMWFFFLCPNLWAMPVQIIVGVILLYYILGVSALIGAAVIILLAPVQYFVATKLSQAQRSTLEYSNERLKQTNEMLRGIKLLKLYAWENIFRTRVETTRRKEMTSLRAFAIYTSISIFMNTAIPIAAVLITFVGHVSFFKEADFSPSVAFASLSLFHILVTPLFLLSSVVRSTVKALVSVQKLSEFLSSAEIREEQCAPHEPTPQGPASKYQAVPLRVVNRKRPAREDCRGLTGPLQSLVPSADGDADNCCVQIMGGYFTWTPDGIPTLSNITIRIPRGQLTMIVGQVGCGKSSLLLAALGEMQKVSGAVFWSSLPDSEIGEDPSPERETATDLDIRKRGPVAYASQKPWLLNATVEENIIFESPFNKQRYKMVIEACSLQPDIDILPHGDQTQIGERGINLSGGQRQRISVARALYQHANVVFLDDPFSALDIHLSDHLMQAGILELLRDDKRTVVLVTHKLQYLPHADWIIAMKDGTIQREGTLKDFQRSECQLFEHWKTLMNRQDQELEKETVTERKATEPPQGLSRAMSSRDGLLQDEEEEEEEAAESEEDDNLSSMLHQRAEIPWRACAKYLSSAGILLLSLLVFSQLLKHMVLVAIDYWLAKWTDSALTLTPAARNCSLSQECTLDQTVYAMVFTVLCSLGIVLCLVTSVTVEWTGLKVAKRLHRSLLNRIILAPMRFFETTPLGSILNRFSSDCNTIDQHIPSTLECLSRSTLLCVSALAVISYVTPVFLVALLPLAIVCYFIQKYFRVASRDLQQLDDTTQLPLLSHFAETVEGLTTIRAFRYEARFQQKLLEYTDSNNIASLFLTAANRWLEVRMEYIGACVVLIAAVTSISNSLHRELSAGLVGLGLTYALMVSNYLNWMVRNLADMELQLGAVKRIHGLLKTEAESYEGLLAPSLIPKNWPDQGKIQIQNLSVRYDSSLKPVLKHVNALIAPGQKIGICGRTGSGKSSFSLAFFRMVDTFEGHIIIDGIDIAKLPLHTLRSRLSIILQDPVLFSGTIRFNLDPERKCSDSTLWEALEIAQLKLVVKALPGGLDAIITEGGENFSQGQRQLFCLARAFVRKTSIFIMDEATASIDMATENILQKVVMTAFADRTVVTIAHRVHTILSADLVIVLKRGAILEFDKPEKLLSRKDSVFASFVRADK
Chain of Sulfonylurea receptors; K-ATP channels (UniProt Q14654+O60706+Q09428+Q15842) (Q15842 whole entry, the tested form may be a part): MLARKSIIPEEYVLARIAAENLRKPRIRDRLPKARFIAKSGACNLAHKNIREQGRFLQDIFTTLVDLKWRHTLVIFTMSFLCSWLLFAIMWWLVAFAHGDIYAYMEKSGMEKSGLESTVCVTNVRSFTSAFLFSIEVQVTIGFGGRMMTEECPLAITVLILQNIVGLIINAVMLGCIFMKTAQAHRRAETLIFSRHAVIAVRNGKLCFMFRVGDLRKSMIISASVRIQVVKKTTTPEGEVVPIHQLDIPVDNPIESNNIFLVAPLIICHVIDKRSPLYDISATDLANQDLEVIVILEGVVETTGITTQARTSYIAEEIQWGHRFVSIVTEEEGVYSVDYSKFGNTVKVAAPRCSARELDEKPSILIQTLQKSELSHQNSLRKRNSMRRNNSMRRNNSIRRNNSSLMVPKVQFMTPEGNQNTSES

Turning to `O=C1CCCC2=C1[C@@H](c1ccc(F)c(Br)c1)C1=C(CCS1(=O)=O)N2`, the values for the EC50 in assay [1], in assay [3] and in [4] were 0.0692 µM, 0.0437 µM and 0.0126 µM, respectively. Further, the Selectivity in assay [2] came to 5.5.

As to `CCc1cc(C#N)ccc1Nc1c(N[C@H](C)C(C)(C)C)c(=O)c1=O`, the values for the EC50 in assay [5], in assay [3] and in assay [4] were 0.676 µM, 0.251 µM and 0.102 µM, respectively. Further, the Selectivity in assay [2] came to 6.6.

Compound `O=C1CCC2=C1C(c1ccc([N+](=O)[O-])s1)C1=C(CCS1(=O)=O)N2` (stereo not given) showed an EC50 in assay [5] of 0.479 µM. Besides, in [6], the Log EC50 was -6.82.

With `O=C1CCCC2=C1[C@H](c1ccc(F)c(Br)c1)C1=C(CCS1(=O)=O)N2`, the “Delta HR” value in the assay listed under Sus scrofa [7] stood at 6.2%; in the assay listed under Sus scrofa [10] it was 3.5%; in the assay filed under Sus scrofa [11] it was 56%. The results for the “Delta MAP” value in the assay filed under Sus scrofa [8], in the assay filed under Sus scrofa [9] and in the assay listed under Sus scrofa [12] were -6.9%, -5.4% and -27%, respectively. The EC50 was 0.234 µM in [5], 0.123 µM in assay [3] and 0.0229 µM in [4]. Also, the Selectivity in [2] was determined as 10.

Take `CC1(C)Oc2ccc(C#N)cc2[C@H](N2CCCC2=O)[C@H]1O` (single isomer, unassigned) [(-)-CROMAKALIM]: the results for the “Delta MAP” value in the assay listed under Sus scrofa [13], in the assay filed under Sus scrofa [15] and in the assay listed under Sus scrofa [18] were -12%, -33% and -6.3%, respectively. Moreover, the “Delta HR” value in the assay filed under Sus scrofa [14] was 13%; in the assay listed under Sus scrofa [16] it was 47%; in the assay listed under Sus scrofa [17], 38%.

On to `CCC(C)(C)NC(=NC#N)Nc1cccnc1`, for which the figures for the EC50 in [5], in assay [3] and in [4] were 0.0851 µM, 0.0447 µM and 0.0219 µM, respectively.

For `O=C1CCCC2=C1[C@H](c1ccc(F)c(Cl)c1)C1=C(CCS1(=O)=O)N2`, the EC50 in assay [5] was 0.214 µM; in assay [3] it was 0.138 µM.

As for `CC1(C)CCC(=O)C2=C1NC1=C([C@H]2c2ccc(F)c(Br)c2)S(=O)(=O)CC1`, the EC50 in assay [5] was 2.69 µM; in assay [3] it was 0.631 µM.

As for `O=C1CCC2=C1C(c1csc([N+](=O)[O-])c1)C1=C(CCS1(=O)=O)N2` (stereo not given), the EC50 is 0.661 µM in assay [5] and 0.24 µM in assay [3].

For the compound `CC1(C)CCC2=C(C1=O)[C@@H](c1ccc(F)c(Br)c1)C1=C(CCS1(=O)=O)N2`, the EC50 in [5] was 0.977 µM; in assay [3], 0.107 µM.

For `O=C1CCCC2=C1[C@H](c1ccc(Cl)c(Cl)c1)C1=C(CCS1(=O)=O)N2`, the EC50 is 0.331 µM in assay [5] and 0.269 µM in assay [3].

`C=Cc1cc([C@H]2C3=C(CCCC3=O)NC3=C2S(=O)(=O)CC3)ccc1F`: the EC50 is 2.45 µM in assay [5] and 1.35 µM in [3].

With `Cc1ccc([C@H]2C3=C(CCCC3=O)NC3=C2S(=O)(=O)CC3)cc1Br`, the EC50 is 0.11 µM in assay [5] and 0.182 µM in assay [3].

Turning to `O=C1CCC2=C1[C@@H](c1ccc(F)c(Br)c1)C1=C(CCCS1(=O)=O)N2`, the EC50 in assay [5] is 0.282 µM; in assay [3], 0.0525 µM.
